Tests used:
[1] = tested on: Canis familiaris; assay: Inhibition of gastric acid secretion at 40 mg/kg oral administration to dogs; type: functional; conditions: Canis lupus familiaris, Stomach
Outline: (§1)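 Unanesthetized female beagle dogs with chronic gastric fistula; compound in 50 mL aqueous 1% methylcellulose delivered into stomach via fistula cannula 60 min before gastrin tetrapeptide (64 μg/kg sc, maximal secretory dose). Gastric output drained by gravity over three 30-min periods; acid concentration by titration to pH 7 with 0.01 N NaOH; percent decrease in acid concentration versus placebo trial in same animal; dose as base weight.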

[2] = tested on: Canis familiaris; assay: Inhibition of gastric acid secretion at 20 mg/kg oral administration to dogs; type: functional; conditions: Canis lupus familiaris, Stomach; outline: as §1
[3] = tested on: Canis familiaris; assay: Acid concentration of gastrin tetrapeptide stimulated inhibition of gastric secretion when administered perorally in dogs; type: functional; conditions: Canis lupus familiaris, Stomach, po
Outline: (§2)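 Unanesthetized female beagle dogs with chronic gastric fistula; compound in 50 mL 1% aqueous methylcellulose given into stomach via fistula cannula 60 min before stimulant (gastrin tetrapeptide 64 μg/kg sc, or histamine dihydrochloride 64 μg base/kg sc). Output drained by gravity, three 30-min periods; volume measured, acid concentration titrated to pH 7 with 0.01 N NaOH, output = volume × concentration. Percent change vs placebo trial in same dog.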

[4] = tested on: Canis familiaris; assay: Acid output of histamine stimulated inhibition of gastric secretion when administered perorally in dogs; type: functional; conditions: Canis lupus familiaris, Stomach, po; outline: as §2
[5] = tested on: Canis familiaris; assay: Acid output of gastrin tetrapeptide stimulated inhibition of gastric secretion when administered perorally in dogs; type: functional; conditions: Canis lupus familiaris, Stomach, po; outline: as §2
[6] = tested on: Canis familiaris; assay: Volume of histamine stimulated inhibition of gastric secretion when administered perorally in dogs; type: functional; conditions: Canis lupus familiaris, Stomach, po; outline: as §2
[7] = tested on: Canis familiaris; assay: Acid concentration of histamine stimulated inhibition of gastric secretion when administered perorally in dogs; type: functional; conditions: Canis lupus familiaris, Stomach, po; outline: as §2
[8] = tested on: Canis familiaris; assay: Inhibition of gastric acid secretion at 10 mg/kg oral administration to dogs; type: functional; conditions: Canis lupus familiaris, Stomach; outline: as §1
[9] = tested on: Canis familiaris; assay: Volume of gastrin tetrapeptide stimulated inhibition of gastric secretion when administered perorally in dogs; type: functional; conditions: Canis lupus familiaris, Stomach, po; outline: as §2
[10] = tested on: Canis familiaris; assay: Inhibition of gastric acid secretion at 40 mg/kg oral administration to dogs; Compound is CNS (central nervous system) effective; type: functional, organism-based; design: dose 40 mg/kg; conditions: Canis lupus familiaris, Stomach; outline: as §1

SMILES | inhibition in vivo at 40 mg/kg [1] [%] | inhibition in vivo at 20 mg/kg [2] [%] | inhibition in vivo at 10 mg/kg [8] [%] | also measured
CCCN(CCC)CCN(C(=O)N(C)C)c1cc(C)cc(C)n1 | 93 | 22 |  | 
Cc1cc(C)nc(N(CCN(C(C)C)C(C)C)C(=O)N(C)C)c1.Cl |  | 100 | 70 | ED50 [3]: 6.8 mg/kg; ED50 [4]: 5.1 mg/kg; ED50 [5]: 3.3 mg/kg; ED50 [6]: 12.6 mg/kg; ED50 [7]: 9.6 mg/kg; ED50 [9]: 3.8 mg/kg
Cc1cc(C)nc(N(CCCCN(C(C)C)C(C)C)C(=O)N(C)C)c1 | 3 | 5 |  | 
Cc1cc(Cl)nc(N(CCN(C(C)C)C(C)C)C(=O)N(C)C)c1 |  | 71 | 52 | 
CC(C)N(CCN(C(=O)N(C)C)c1ccccn1)C(C)C | 82 | 17 |  | 
Cc1cc(C)nc(N(CCN(C(C)C)C(C)C)C(N)=O)c1 |  | 18 |  | inhibition [10]: CNS effect
Cc1cc(N(CCN(C(C)C)C(C)C)C(=O)N(C)C)nc(C)c1Cl |  | 95 | 62 | 
Cc1cccc(N(CCN(C(C)C)C(C)C)C(=O)N(C)C)n1 |  | 87 | 54 | 
Cc1cc(C)nc(N(CCN(C)C)C(=O)N(C)C)c1 | 58 | 58 | 14 | 
CN/C(=N\CCSCc1nc[nH]c1C)NC#N [CIMETIDINE] |  |  |  | ED50 [3]: 6.4 mg/kg; ED50 [4]: 2.6 mg/kg; ED50 [5]: 3.6 mg/kg; ED50 [6]: 3.5 mg/kg; ED50 [7]: 5 mg/kg; ED50 [9]: 3.9 mg/kg
COc1ccnc(N(CCN(C(C)C)C(C)C)C(=O)N(C)C)c1 |  | 84 | 64 | 
Cc1ccnc(N(CCN(C(C)C)C(C)C)C(=O)N(C)C)c1 |  | 95 | 79 | 
CC(C)N(CCN(C(=O)N(C)C)c1cccc(Cl)n1)C(C)C |  | 78 |  | 
CC(C)N(CCN(C(=O)N(C)C)c1ccc(Cl)cn1)C(C)C |  | 63 | 44 | 
Cc1cc(C)nc(N(CCCN(C(C)C)C(C)C)C(=O)N(C)C)c1 | 35 | 0 |  | 
Cc1ccc(N(CCN(C(C)C)C(C)C)C(=O)N(C)C)nc1 | 33 | 19 |  | 
Cc1cc(C)nc(N(CCNC(C)C)C(=O)N(C)C)c1 | 42 | 33 |  | 
CNCCN(C(=O)N(C)C)c1cc(C)cc(C)n1 | 20 |  |  | 
CNC(=O)N(CCN(C(C)C)C(C)C)c1cc(C)cc(C)n1 |  | 44 |  | inhibition [10]: CNS effect

Reference: ChEMBL document CHEMBL1122360, “Inhibitors of gastric acid secretion: antisecretory 2-pyridylurea derivatives” (1983)
